The list is not random: actives were taken first. Their share in the collection is about 2.6%.
TDP2 inh: TDP2 (human) inhibition, absorbance primary screen; recombinant TDP2, T5PNP hydrolysis, p-nitrophenol absorbance 415 nm; inhibition, % at 12.8 µM; 0.34% of 370,000 active; AID 720702;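 active = inhibition above the mean of all tested compounds plus 3 SD, set per campaign, cut at about 25% in these data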;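 note: 0% = DMSO with enzyme and 100% = buffer with substrate but no TDP2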
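System – recombinant human TDP2 · Amount – 120 nM TDP2 per well · Buffer or medium – Mg2+-containing Tris-HCl buffer, pH 7.5 · Reagent – T5PNP substrate, 5 mM · Dosing – 12.8 µM single point, 1% DMSO · Incubation – 2 h at 37 °C · Measured by – epi absorbance · Read-out basis – percent inhibition · Benchmarks – high control without enzyme, low control DMSO plus TDP2 · Repeats – singlicate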
PRMT1 inh: blocks human protein arginine methyltransferase 1; 1.3% of 370,000 active; inhibition, % at 2.79 µM; recombinant PRMT1, activity-based probe fluorescence polarization; Q99873; AID 652257;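 active = inhibition above about 21% made by adding two undisclosed values, limit read from the data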
Apaf-1 inh: blocks human Apaf-1 apoptosome activity; reconstituted apoptosome caspase-3 activity, DEVD-Rh110 fluorescence; inhibition, % at 20 µM; O14727; 0.71% of 330,000 active; active = inhibition of at least 40% at 20 µM;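 note: plate controls were DMSO wells for no effect and DEVD-CHO caspase inhibitor wells for full effect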
Target sequence (O14727 whole entry, looked up): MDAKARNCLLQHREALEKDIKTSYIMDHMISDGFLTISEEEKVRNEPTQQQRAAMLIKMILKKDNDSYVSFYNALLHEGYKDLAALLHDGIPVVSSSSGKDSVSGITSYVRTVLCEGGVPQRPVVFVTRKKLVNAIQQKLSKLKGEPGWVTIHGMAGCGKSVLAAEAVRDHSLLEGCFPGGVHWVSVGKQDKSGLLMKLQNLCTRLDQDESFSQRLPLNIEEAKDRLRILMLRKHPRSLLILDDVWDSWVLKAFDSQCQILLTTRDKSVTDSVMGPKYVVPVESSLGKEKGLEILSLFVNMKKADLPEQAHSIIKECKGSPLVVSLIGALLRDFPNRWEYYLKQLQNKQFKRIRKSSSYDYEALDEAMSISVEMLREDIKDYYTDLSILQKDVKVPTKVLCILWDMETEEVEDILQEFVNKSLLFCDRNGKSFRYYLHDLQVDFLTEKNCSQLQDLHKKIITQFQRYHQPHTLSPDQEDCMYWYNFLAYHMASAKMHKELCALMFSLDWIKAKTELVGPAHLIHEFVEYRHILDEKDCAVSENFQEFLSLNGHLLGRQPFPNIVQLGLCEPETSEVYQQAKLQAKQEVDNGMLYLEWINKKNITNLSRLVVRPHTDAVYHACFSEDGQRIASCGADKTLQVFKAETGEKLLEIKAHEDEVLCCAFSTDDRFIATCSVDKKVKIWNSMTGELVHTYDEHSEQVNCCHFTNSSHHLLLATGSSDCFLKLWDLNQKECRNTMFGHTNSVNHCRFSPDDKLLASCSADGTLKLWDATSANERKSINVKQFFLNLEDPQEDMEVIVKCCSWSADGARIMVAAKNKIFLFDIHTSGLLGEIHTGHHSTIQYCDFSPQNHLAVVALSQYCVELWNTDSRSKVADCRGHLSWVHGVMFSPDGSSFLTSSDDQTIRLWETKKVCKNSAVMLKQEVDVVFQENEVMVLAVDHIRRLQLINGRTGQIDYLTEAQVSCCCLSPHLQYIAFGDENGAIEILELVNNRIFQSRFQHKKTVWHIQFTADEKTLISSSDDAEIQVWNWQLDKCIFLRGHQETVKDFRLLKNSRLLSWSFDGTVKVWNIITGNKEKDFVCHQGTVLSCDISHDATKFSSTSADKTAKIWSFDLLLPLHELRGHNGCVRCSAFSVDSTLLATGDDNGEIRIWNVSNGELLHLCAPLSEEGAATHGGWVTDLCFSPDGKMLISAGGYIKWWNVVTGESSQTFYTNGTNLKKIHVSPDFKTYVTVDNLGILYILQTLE
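Assay system – apoptosome proteins · Medium – Hepes buffer, pH 7.5 · Also added – cytochrome c with DEVD-Rh110 · Timing – 30 min compound preincubation, 50 min activation, room temperature · Detection – Rh110 fluorescence, excitation 480 nm, emission 540 nm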
GSTO1 inh: counter-screen for RBBP9 inhibitors: inhibitors of human GSTO1. P78417. recombinant GSTO1, activity-based probe fluorescence polarization. 1.1% of 300,000 active. inhibition, % at 5.96 µM;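 active = inhibition above the campaign mean inhibition plus 3 SD, cut at about 35% in these data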;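 note: 0% = GSTO1-1 with DMSO and 100% = wells lacking GSTO1-1 enzyme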
PAD4 inh: blocks human protein arginine deiminase 4. Q9UM07. recombinant PAD4, RCA probe fluorescence polarization. inhibition, % at 6.36 µM. 0.41% of 330,000 active;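 active = percent inhibition above a cutoff equal to the mean of all tested compounds plus 3 SD, cut at about 15% in these data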;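 note: 0% = PAD4 with RCA probe and DMSO and 100% = probe without PAD4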
An asterisk follows results filed as active; . = no result given.

SMILES	TDP2 inh	PRMT1 inh	Apaf-1 inh	GSTO1 inh	PAD4 inh
O=C(c1ccccc1)c1ccc(N2CCOCC2)cc1	-2.0	-4.7	.	.	.
Cc1ccc(Cn2c(=O)n(Cc3ccc(C(=O)NCC4COC4)cc3)c(=O)c3ccccc32)cc1	3.6	1.3	.	.	.
COC(=O)C1C2OC(C(Br)C2Br)C1C(=O)OC (stereo unspecified)	-5.0	-4.2	.	.	.
COC(=O)Cc1c(C)nc2nc(-c3ccc(OC)cc3)[nH]n2c1=O	14.5	-1.1	5.8	-1.0	-4.9
CCN1CCN(CCC(=O)Nc2ccc(Br)cc2)CC1	8.1	-0.6	7.7	10.2	-2.9
CCCC(=O)Nc1sc(Cc2ccccc2)c(C)c1C(N)=O	-9.6	23.2*	1.9	1.6	4.4
CC1C=CC=CCCC=CC=CC=CC=CC(OC2O[C@H](C)[C@@H](O)[C@H](N)[C@@H]2O)CC(O)C(C(=O)O)C(O)CC(=O)CC(O)C(O)CCC(O)CC(O)CC(O)CC(=O)OC(C)C(C)C1O (stereo partly specified)	-2.2	0.3	.	.	.
CC[n+]1c(/C=C/C=C/N(C(C)=O)c2ccccc2)sc2ccccc21	4.7	35.2*	27.2	-246.7	-30.2
CCn1c2ccccc2c2nnc(SCc3ccc(C(=O)OC)o3)nc21	4.4	24.5*	18.2	-0.8	1.5
CC1(C(=O)NS(=O)(=O)c2ccc(Cl)cc2)CCN1C(=O)c1cccc(F)c1 (stereo unspecified)	9.8	-5.8	.	.	.
Cn1c(=O)c(=O)n(C)c2cc(S(=O)(=O)N3CCN(Cc4ccc5c(c4)OCO5)CC3)ccc21	-9.0	-0.3	.	.	.
C/C=C/c1ccc([C@@H]2[C@H](CO)N(S(C)(=O)=O)[C@H]2CN(C)C(=O)CC)cc1	3.9	-0.6	.	.	.
CC(C)(C)OC(=O)NCCCCCc1nnc(SCc2cccc(F)c2)o1	2.5	-2.8	5.0	-3.9	-1.1
COc1ccc(N(CC(=O)NN=C2CCN(C)CC2)S(=O)(=O)c2ccccc2)c(OC)c1	-8.2	-1.8	5.3	1.9	-3.2
CC(C)c1ccc(NS(=O)(=O)c2ccc(-n3cccn3)cc2)cc1	3.7	-2.2	22.0	35.3*	1.1
NNC(=O)c1oc2nc(-c3ccco3)cc(-c3ccco3)c2c1N	3.0	38.3*	8.0	52.1*	3.8
O=C1CNC(=S)N1CCc1ccc(O)c(O)c1	6.8	5.4	-2.4	60.5*	-2.9
O=C(O)c1cc(-c2ccc(/C=N/NC(=S)Nc3ccccc3)o2)ccc1Cl	-1.9	11.8	8.9	48.2*	-2.3
CSC(=Nc1ccccc1)N=C(SCc1ccccc1)N(C)C	-2.8	7.4	.	.	.
CCOc1cc(C(c2c(C)[nH][nH]c2=O)c2c(C)[nH][nH]c2=O)ccc1O	17.8	0.1	32.1	46.0*	-11.3
CC(C)CNS(=O)(=O)/C=C/c1ccccc1CNC(=O)OC(C)(C)C	-7.8	2.9	.	.	.
CC1(OC(=O)CCc2ccccc2)C(=O)C=C2C=C(c3ccc(C#N)cc3)N(c3ccccc3)C=C2C1=O (stereo unspecified)	-3.7	-1.6	17.8	21.1	-10.5
COc1ccccc1C1NC=C([N+](=O)[O-])C=C1[N+](=O)[O-] (stereo unspecified)	3.7	24.3*	8.3	14.7	-11.7
Cc1ccccc1N1CC(=O)N(c2ccccc2C)CC1=O	-6.9	0.1	-3.9	6.8	4.2
CCOc1ccc(N=Cc2ccc([N+](=O)[O-])cc2)c(O)c1	-9.5	22.2*	.	.	.
SMILES	TDP2 inh	PRMT1 inh	Apaf-1 inh	GSTO1 inh	PAD4 inh
Cc1nc2ccc(NC(=O)c3ccccc3)cc2s1	-6.0	6.8	-1.9	-0.9	2.7
CC(C)c1nnc(NC(=O)c2cccs2)s1	-2.6	24.5*	1.6	-6.4	-2.3
COc1cc(C(=O)NC2CCCCN(C(C)C)C2=O)cc(OC)c1OC (stereo unspecified)	0.3	0.3	.	.	.
CC(NC(=O)COC(=O)c1ccc([N+](=O)[O-])s1)c1ccccc1 (stereo unspecified)	-4.5	0.6	6.9	44.5*	-9.9
NS(=O)(=O)c1ccc(O)c(NC(=O)c2ccc([N+](=O)[O-])o2)c1	-12.4	21.8*	-2.3	15.9	-11.9
COc1ccccc1CNS(=O)(=O)c1ccc(-c2cc(C)no2)cc1	1.4	-0.5	44.5*	6.2	1.1
Cc1ccccc1CN1CCCCC(NC(=O)c2ccc(Br)cc2)C1=O (stereo unspecified)	6.9	-3.8	.	.	.
CCCCOc1ccc(-c2nc(=S)[nH][nH]2)cc1	-0.2	22.2*	11.7	7.4	5.2
N#C/C(=C\c1ccco1)C(=O)Nc1ccc(S(N)(=O)=O)cc1	5.9	1.8	0.1	3.9	-4.0
COc1ccc(COC[C@H](C)[C@H](O)[C@@H](C)[C@H]2OC(=O)[C@@H]2C)cc1	3.5	-1.6	-4.5	0.4	-3.2
COc1cc(N)c(Cl)cc1C(=O)OCC(=O)NC(=O)NCc1ccco1	-5.9	9.5	-8.3	.	-3.0
CCN1CCN(Cc2ccc(NC(=O)c3cc(NC(=O)c4cncc(-c5ccc(C#N)cc5)c4)cc(OC)c3)cc2C(F)(F)F)CC1	1.9	1.0	53.8*	-37.3	-16.4
Cc1ccc(NC(=O)COC(=O)c2ccc([N+](=O)[O-])s2)c(C)c1	10.4	3.0	6.0	35.0*	-10.3
O=C(CCC(=O)Nc1ccc(Cl)cc1Cl)N/N=C/c1ccc([N+](=O)[O-])o1	-2.4	23.7*	11.9	1.0	-12.9
Cc1ccc(O)c(Sc2cc(C)ccc2O)c1	-0.8	3.0	9.6	15.2	-5.9
CCOC(=O)CNC(=O)Cc1ccc(OC)cc1	15.3	-3.6	-13.2	4.6	-4.9
O=C1N(Cc2ccccc2)c2ccccc2C12CCCc1oc(CCc3ccccc3)nc12 (stereo unspecified)	-0.1	-3.8	.	.	.
O=C1CC(c2ccc(O)c(O)c2)Oc2c1ccc(O)c2O (stereo unspecified)	-11.0	36.7*	-22.9	44.0*	6.1
CC(C)c1cc(Nc2cccc(O)c2)cc(C(C)C)c1O	.	.	16.2	41.7*	4.3
COc1ccc(CNCC(O)(c2ccc(Cl)cc2)c2ccc(Cl)cc2)cc1OC	-17.2	-2.2	42.3*	-3.7	-4.0
O=C(O)c1cccc(-c2ccc(/C=c3/sc4nc5ccccc5n4c3=O)o2)c1	8.6	24.2*	-195.1	-0.9	-1.8
COc1ccc(-c2c3c([nH]c(=S)c2C#N)CCC3)cc1	-5.8	23.5*	.	.	.
CCc1ccc(S(=O)(=O)/N=C2\C=CC(=O)c3ccccc32)cc1	.	.	54.7*	66.8*	4.4
COC(=O)c1ccccc1N/C=C1\CCc2c(c(C)nn2-c2ccccn2)C1=O	1.1	17.7	69.3*	23.1	4.9
CCCN(CC1CC1)C(=O)c1ccc(CNC(=O)c2cccc(Br)c2)cc1	-0.8	5.1	.	.	.
O=C(NCCNc1ccc2ccccc2c1)c1cccn2c(=O)c3sccc3nc12	.	.	50.8*	9.4	-6.3
